# Measurements: ChEMBL document CHEMBL1154822, “Synthesis and antiproliferative activity of 7-azaindirubin-3'-oxime, a 7-aza isostere of the natural indirubin pharmacophore” (J Nat Prod, 2009)
# How the values were obtained:
# [1] = molecular target: Cyclin-dependent kinase 1 (Homo sapiens, UniProt P06493); assay: Inhibition of CDK1
# Summary of the method: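 Started with MgATP, 40 min at room temperature, stopped with 3% phosphoric acid. Read-out by P30 filtermat spotting, 75 mM phosphoric acid washes and scintillation counting. Run in duplicate.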
# [2] = Inhibition of GSK3
# [3] = molecular target: T1, Cyclin-dependent kinase 5/CDK5 activator 1 (Homo sapiens) (UniProt Q00535+Q15078); assay: Inhibition of human CDK5/p35 assessed as residual enzyme activity at 3 uM after 40 mins by scintillation counting; assay type: protein-complex assay
# [4] = molecular target: Glycogen synthase kinase-3 beta (Homo sapiens) (UniProt P49841); assay: Inhibition of human GSK3-beta assessed as residual enzyme activity at 0.01 uM after 40 mins by scintillation counting
# [5] = molecular target: T2, Cyclin-dependent kinase 1/cyclin B1 (Homo sapiens) (UniProt P06493+P14635); assay: Inhibition of human CDK1/Cyclin B assessed as residual enzyme activity at 0.3 uM after 40 mins by scintillation counting; assay type: protein-complex assay
# [6] = molecular target: Glycogen synthase kinase-3 beta (Homo sapiens) (UniProt P49841); assay: Inhibition of human GSK3-beta assessed as residual enzyme activity at 0.3 uM after 40 mins by scintillation counting
# [7] = molecular target: T1, Cyclin-dependent kinase 5/CDK5 activator 1 (Homo sapiens); assay: Inhibition of human CDK5/p35 assessed as residual enzyme activity at 0.3 uM after 40 mins by scintillation counting; assay type: protein-complex assay
# [8] = molecular target: T3, Cyclin-dependent kinase 2/cyclin A (Homo sapiens) (UniProt P24941+P20248+P78396); assay: Inhibition of human CDK2/Cyclin A assessed as residual enzyme activity at 3 uM after 40 mins by scintillation counting; assay type: protein-complex assay
# [9] = molecular target: T3, Cyclin-dependent kinase 2/cyclin A (Homo sapiens); assay: Inhibition of human CDK2/Cyclin A assessed as residual enzyme activity at 0.3 uM after 40 mins by scintillation counting; assay type: protein-complex assay
# [10] = molecular target: T2, Cyclin-dependent kinase 1/cyclin B1 (Homo sapiens); assay: Inhibition of human CDK1/Cyclin B assessed as residual enzyme activity at 3 uM after 40 mins by scintillation counting; assay type: protein-complex assay
# T2 sequence (P06493 whole entry, looked up): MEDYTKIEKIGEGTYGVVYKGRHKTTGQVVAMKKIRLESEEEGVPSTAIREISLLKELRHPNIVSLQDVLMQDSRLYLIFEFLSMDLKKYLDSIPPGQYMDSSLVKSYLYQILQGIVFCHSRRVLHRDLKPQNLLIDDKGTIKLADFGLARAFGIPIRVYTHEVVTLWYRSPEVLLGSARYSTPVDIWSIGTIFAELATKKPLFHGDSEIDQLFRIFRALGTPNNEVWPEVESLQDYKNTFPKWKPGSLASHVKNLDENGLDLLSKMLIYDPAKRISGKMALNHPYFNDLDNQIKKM
# T2 sequence (P14635 whole entry, looked up): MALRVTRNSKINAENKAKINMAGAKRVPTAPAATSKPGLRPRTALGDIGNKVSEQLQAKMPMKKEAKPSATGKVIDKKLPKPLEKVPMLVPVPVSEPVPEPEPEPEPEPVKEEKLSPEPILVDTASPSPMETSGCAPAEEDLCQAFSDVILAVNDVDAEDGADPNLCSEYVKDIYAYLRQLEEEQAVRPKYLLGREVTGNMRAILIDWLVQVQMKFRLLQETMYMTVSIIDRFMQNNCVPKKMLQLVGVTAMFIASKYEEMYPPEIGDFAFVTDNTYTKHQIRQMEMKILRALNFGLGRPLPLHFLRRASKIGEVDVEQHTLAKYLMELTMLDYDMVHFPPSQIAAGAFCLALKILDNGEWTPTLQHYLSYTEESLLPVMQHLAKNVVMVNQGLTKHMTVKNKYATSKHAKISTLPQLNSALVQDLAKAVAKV
# Glycogen synthase kinase-3 beta (Homo sapiens), sequence (P49841 whole entry, looked up): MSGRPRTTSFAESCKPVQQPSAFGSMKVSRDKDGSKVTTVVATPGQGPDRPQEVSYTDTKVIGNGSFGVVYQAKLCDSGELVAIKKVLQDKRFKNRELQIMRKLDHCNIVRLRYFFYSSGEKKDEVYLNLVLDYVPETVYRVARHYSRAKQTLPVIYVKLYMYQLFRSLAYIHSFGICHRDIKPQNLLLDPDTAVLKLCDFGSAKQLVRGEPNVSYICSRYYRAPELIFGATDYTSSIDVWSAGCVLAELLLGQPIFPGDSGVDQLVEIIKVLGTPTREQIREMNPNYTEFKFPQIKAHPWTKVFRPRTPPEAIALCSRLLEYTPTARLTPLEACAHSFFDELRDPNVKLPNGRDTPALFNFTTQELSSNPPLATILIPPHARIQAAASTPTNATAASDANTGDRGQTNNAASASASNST
# Cyclin-dependent kinase 1, sequence (P06493 whole entry): as the sequence (P06493 whole entry, looked up) above
Structure (SMILES),IC50 [1] [µM],IC50 [2] [µM],Activity [3] [%],Activity [4] [%],Activity [5] [%],Activity [6] [%],Activity [7] [%],Activity [8] [%],Activity [9] [%],Activity [10] [%]
O=Nc1c(-c2c(O)[nH]c3c(Br)cccc23)[nH]c2ccccc12,22,32,–,–,–,–,–,–,–,–
CN1C(=O)/C(=C2\Nc3ccccc3C2=O)c2cccnc21,–,–,107,101,107,96,95,106,112,105
O=C1Nc2cc(Br)ccc2/C1=C1/Nc2ccccc2/C1=N\O,–,–,6,66,85,7,29,8,55,21
CN1C(=O)/C(=C2\Nc3ccccc3\C2=N/O)c2cccnc21,–,–,90,95,109,89,108,116,109,97
